Active and inactive are the calls of the source. No cut-off for these calls is given here.
Columns and labels:
[1] = molecular target: Sodium- and chloride-dependent GABA transporter 1 (Homo sapiens) (UniProt P30531); assay: Inhibition of human GAT1 expressed in HEK293 cells assessed as reduction in [3H]GABA uptake preincubated for 25 mins followed by [3H]GABA addition and measured after 4 mins by liquid scintillation counting method; format: cell-based
[2] = molecular target: Sodium- and chloride-dependent GABA transporter 1 (Mus musculus) (UniProt P31648); assay: Inhibition of NO711 binding to mouse GAT1 expressed in HEK293 cell membranes assessed as residual binding at 1 uM preincubated for 4 hrs followed by NO711 addition and measured after 40 mins by LC-ESI-MS/MS analysis relative to control
Summary of the method: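 Single hydrazones formed in situ in the presence of mouse GAT1 from one aldehyde (1.0 µM) and hydrazine (200 µM). Formation ran 4 h, then NO711 MS marker was added for 40 min. Specifically bound NO711 was freed from the target and quantified by LC-ESI-MS/MS. Results are % remaining specific binding, means±SD of four replicates.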

Sequence of Sodium- and chloride-dependent GABA transporter 1 (Homo sapiens) (P30531 whole entry, looked up): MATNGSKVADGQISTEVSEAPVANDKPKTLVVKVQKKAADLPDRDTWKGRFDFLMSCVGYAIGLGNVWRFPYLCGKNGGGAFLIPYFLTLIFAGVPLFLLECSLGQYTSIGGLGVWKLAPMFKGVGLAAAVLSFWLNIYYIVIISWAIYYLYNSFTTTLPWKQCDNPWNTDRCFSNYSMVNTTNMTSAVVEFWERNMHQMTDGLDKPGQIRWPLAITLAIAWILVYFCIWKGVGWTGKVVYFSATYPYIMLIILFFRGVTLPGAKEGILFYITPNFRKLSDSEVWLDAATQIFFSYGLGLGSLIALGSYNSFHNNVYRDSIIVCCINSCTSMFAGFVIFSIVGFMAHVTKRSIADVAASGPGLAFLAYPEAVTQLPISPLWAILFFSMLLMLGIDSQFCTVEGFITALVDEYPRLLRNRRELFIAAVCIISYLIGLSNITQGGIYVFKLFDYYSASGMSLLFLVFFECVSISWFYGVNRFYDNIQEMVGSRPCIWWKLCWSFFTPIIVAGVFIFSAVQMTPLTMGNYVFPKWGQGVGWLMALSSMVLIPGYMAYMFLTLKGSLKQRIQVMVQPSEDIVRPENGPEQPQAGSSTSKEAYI

Row | Compound | inhibition [1] | Activity [2]
1 | O=C(O)C1=CCCN(CCON=C(c2ccccc2)c2ccccc2)C1 | Active | 
2 | COc1cc(/C=N/NCC[C@@H]2CNC[C@H](C(=O)O)C2)cc(OC)c1O (racemic) |  | 62%
3 | Cc1ccc(-c2cccc(/C=N/NC[C@@H]3CNC[C@H](C(=O)O)C3)c2)cc1 (racemic) |  | 61%
4 | Cc1ccc(-c2ccsc2/C=N/NCC[C@@H]2CNC[C@H](C(=O)O)C2)cc1 (racemic) |  | 83%
5 | Cc1cccc2cc(/C=N/NCC[C@@H]3CNC[C@H](C(=O)O)C3)c(Cl)nc12 (racemic) |  | 62%
6 | Cc1ccccc1-c1ccsc1/C=N/NCC[C@@H]1CNC[C@H](C(=O)O)C1 (racemic) |  | 64%
7 | Cc1ccsc1-c1ccccc1/C=N/NCC[C@@H]1CNC[C@H](C(=O)O)C1 (racemic) |  | 61%
8 | Cc1ccsc1-c1sc(/C=N/NCC[C@@H]2CNC[C@H](C(=O)O)C2)cc1C (racemic) |  | 79%
9 | Cc1ccsc1-c1sc(/C=N/NCC[C@H]2CNC[C@H](C(=O)O)C2)cc1C (racemic) |  | > 50%
10 | Cc1ccsc1-c1sc(/C=N/NC[C@H]2CNC[C@H](C(=O)O)C2)cc1C (racemic) |  | > 50%
11 | Cn1c(/C=N/NC[C@@H]2CNC[C@H](C(=O)O)C2)ccc1-c1ccc(Cl)cc1 (racemic) |  | 87%
12 | Cn1cnnc1Sc1ccc(/C=N/NCC[C@@H]2CNC[C@H](C(=O)O)C2)o1 (racemic) |  | 73%
13 | Cn1cnnc1Sc1ccc(/C=N/NC[C@@H]2CNC[C@H](C(=O)O)C2)o1 (racemic) |  | 84%
14 | Nc1ncc(-c2ccccc2/C=N/NC[C@@H]2CNC[C@H](C(=O)O)C2)cn1 (racemic) |  | 93%
15 | O=C(O)[C@H]1CNC[C@@H](CCN/N=C/c2ccc(-c3cc(C(F)(F)F)cc(C(F)(F)F)c3)o2)C1 (racemic) |  | 76%
16 | O=C(O)[C@H]1CNC[C@@H](CCN/N=C/c2ccc(-c3cc(C(F)(F)F)ccc3Cl)o2)C1 (racemic) |  | 54%
17 | O=C(O)[C@H]1CNC[C@@H](CCN/N=C/c2ccc(-c3ccc(Br)cc3)o2)C1 (racemic) |  | 65%
18 | O=C(O)[C@H]1CNC[C@@H](CCN/N=C/c2ccc(-c3ccc(C(F)(F)F)cc3Cl)o2)C1 (racemic) | Active | 47%
19 | O=C(O)[C@H]1CNC[C@@H](CCN/N=C/c2ccc(-c3ccc(Cl)cc3)o2)C1 (racemic) |  | 62%
20 | O=C(O)[C@H]1CNC[C@@H](CCN/N=C/c2ccc(-c3ccc(Cl)cc3Cl)o2)C1 (racemic) | Active | 41%
21 | O=C(O)[C@H]1CNC[C@@H](CCN/N=C/c2ccc(-c3ccc(Cl)cc3F)o2)C1 (racemic) |  | 64%
22 | O=C(O)[C@H]1CNC[C@@H](CCN/N=C/c2ccc(-c3ccc(Cl)cc3[N+](=O)[O-])o2)C1 (racemic) |  | 60%
23 | O=C(O)[C@H]1CNC[C@@H](CCN/N=C/c2ccc(-c3ccc(F)c(C(F)(F)F)c3)o2)C1 (racemic) |  | 72%
24 | O=C(O)[C@H]1CNC[C@@H](CCN/N=C/c2ccc(-c3cccc(C(F)(F)F)c3)o2)C1 (racemic) |  | 70%
25 | O=C(O)[C@H]1CNC[C@@H](CCN/N=C/c2ccc(-c3cccc(Cl)c3)o2)C1 (racemic) |  | 69%

Row | Compound | inhibition [1] | Activity [2]
26 | O=C(O)[C@H]1CNC[C@@H](CCN/N=C/c2ccc(-c3cccc4ccccc34)o2)C1 (racemic) |  | 58%
27 | O=C(O)[C@H]1CNC[C@@H](CCN/N=C/c2ccc(-c3ccccc3)o2)C1 (racemic) |  | 61%
28 | O=C(O)[C@H]1CNC[C@@H](CCN/N=C/c2ccc(-c3ccccc3C(F)(F)F)o2)C1 (racemic) |  | 60%
29 | O=C(O)[C@H]1CNC[C@@H](CCN/N=C/c2ccc(-c3ccccc3Cl)o2)C1 (racemic) |  | 52%
30 | O=C(O)[C@H]1CNC[C@@H](CCN/N=C/c2ccc(-c3ccccc3OC(F)(F)F)o2)C1 (racemic) |  | 59%
31 | O=C(O)[C@H]1CNC[C@@H](CCN/N=C/c2ccc(-c3ccn[nH]3)o2)C1 (racemic) |  | 72%
32 | O=C(O)[C@H]1CNC[C@@H](CCN/N=C/c2ccc(C#Cc3ccccc3)s2)C1 (racemic) |  | 71%
33 | O=C(O)[C@H]1CNC[C@@H](CCN/N=C/c2ccccc2-c2ccsc2)C1 (racemic) |  | 80%
34 | O=C(O)[C@H]1CNC[C@@H](CCN/N=C/c2ccccc2-n2cccc2)C1 (racemic) |  | 82%
35 | O=C(O)[C@H]1CNC[C@@H](CCN/N=C/c2cccn2-c2ccc(C(F)(F)F)cc2)C1 (racemic) |  | 74%
36 | O=C(O)[C@H]1CNC[C@@H](CCN/N=C/c2ccco2)C1 (racemic) |  | 60%
37 | O=C(O)[C@H]1CNC[C@@H](CCN/N=C/c2cnc(-c3ccccn3)nc2)C1 (racemic) |  | 83%
38 | O=C(O)[C@H]1CNC[C@@H](CCN/N=C/c2csc3ccccc23)C1 (racemic) |  | 75%
39 | O=C(O)[C@H]1CNC[C@@H](CCN/N=C/c2sccc2-n2cccc2)C1 (racemic) |  | 72%
40 | O=C(O)[C@H]1CNC[C@@H](CN/N=C/c2cc(Br)co2)C1 (racemic) |  | 53%
41 | O=C(O)[C@H]1CNC[C@@H](CN/N=C/c2ccc(-c3ccc(Br)cc3)o2)C1 (racemic) |  | 59%
42 | O=C(O)[C@H]1CNC[C@@H](CN/N=C/c2ccc(-c3ccc(Cl)cc3)s2)C1 (racemic) |  | 75%
43 | O=C(O)[C@H]1CNC[C@@H](CN/N=C/c2ccc(-c3ccccc3)[nH]2)C1 (racemic) |  | 85%
44 | O=C(O)[C@H]1CNC[C@@H](CN/N=C/c2ccc(-c3ccccc3)s2)C1 (racemic) |  | 55%
45 | O=C(O)[C@H]1CNC[C@@H](CN/N=C/c2ccc(-c3ccccc3Br)o2)C1 (racemic) |  | 36%
46 | O=C(O)[C@H]1CNC[C@@H](CN/N=C/c2ccc(Br)o2)C1 (racemic) |  | 55%
47 | O=C(O)[C@H]1CNC[C@@H](CN/N=C/c2ccc(I)o2)C1 (racemic) |  | 69%
48 | O=C(O)[C@H]1CNC[C@@H](CN/N=C/c2ccc[nH]2)C1 (racemic) |  | 89%
49 | O=C(O)[C@H]1CNC[C@@H](CN/N=C/c2cccc(-c3ccc(Cl)cc3)c2)C1 (racemic) |  | 52%
50 | O=C(O)[C@H]1CNC[C@@H](CN/N=C/c2cccc(-c3ccc(F)cc3)c2)C1 (racemic) |  | 50%

Row | Compound | inhibition [1] | Activity [2]
51 | O=C(O)[C@H]1CNC[C@@H](CN/N=C/c2cccs2)C1 (racemic) |  | 67%
52 | O=C(O)[C@H]1CNC[C@@H](CN/N=C/c2cnc(-c3ccc4ccccc4c3)nc2)C1 (racemic) |  | 27%
53 | O=C(O)[C@H]1CNC[C@@H](CN/N=C/c2cnc(-c3cccc4ccccc34)nc2)C1 (racemic) |  | 61%
54 | O=C(O)[C@H]1CNC[C@@H](CN/N=C/c2cnc(-c3ccccc3)nc2)C1 (racemic) |  | 55%
55 | O=C(O)[C@H]1CNC[C@@H](CN/N=C/c2cnc(-c3ccccc3F)nc2)C1 (racemic) |  | 68%
56 | O=C(O)[C@H]1CNC[C@@H](CN/N=C/c2cnc(-c3ccco3)nc2)C1 (racemic) |  | 73%
57 | O=C(O)[C@H]1CNC[C@@H](CN/N=C/c2cnc(-c3cccs3)nc2)C1 (racemic) |  | 60%
58 | O=C(O)[C@H]1CNC[C@@H](CN/N=C/c2cnc(N3CCCCC3)nc2)C1 (racemic) |  | 69%
59 | O=C(O)[C@H]1CNC[C@@H](CN/N=C/c2cnc(NCc3ccccc3)nc2)C1 (racemic) |  | 60%
60 | O=C(O)[C@H]1CNC[C@@H](CN/N=C/c2cnc(SCc3ccccc3)nc2)C1 (racemic) |  | 53%
61 | O=C(O)[C@H]1CNC[C@@H](CN/N=C/c2cncnc2)C1 (racemic) |  | 64%
62 | O=C(O)[C@H]1CNC[C@H](CCN/N=C/c2ccc(-c3ccc(C(F)(F)F)cc3Cl)o2)C1 (racemic) |  | > 50%
63 | O=C(O)[C@H]1CNC[C@H](CCN/N=C/c2ccc(-c3ccccc3OC(F)(F)F)o2)C1 (racemic) |  | > 50%
64 | O=C(O)[C@H]1CNC[C@H](CCN/N=C/c2ccc(C#Cc3ccccc3)s2)C1 (racemic) |  | > 50%
65 | O=C(O)[C@H]1CNC[C@H](CCN/N=C/c2ccccc2-n2cccc2)C1 (racemic) |  | > 50%
66 | O=C(O)[C@H]1CNC[C@H](CCN/N=C/c2cccn2-c2ccc(C(F)(F)F)cc2)C1 (racemic) |  | > 50%
67 | O=C(O)[C@H]1CNC[C@H](CCN/N=C/c2csc3ccccc23)C1 (racemic) |  | > 50%
68 | O=C(O)[C@H]1CNC[C@H](CCN/N=C/c2sccc2-n2cccc2)C1 (racemic) |  | > 50%
69 | O=C(O)[C@H]1CNC[C@H](CN/N=C/c2ccc(-c3ccc(C(F)(F)F)cc3Cl)o2)C1 (racemic) |  | > 50%
70 | O=C(O)[C@H]1CNC[C@H](CN/N=C/c2ccc(-c3ccccc3OC(F)(F)F)o2)C1 (racemic) |  | > 50%
71 | O=C(O)[C@H]1CNC[C@H](CN/N=C/c2ccc(C#Cc3ccccc3)s2)C1 (racemic) |  | > 50%
72 | O=C(O)[C@H]1CNC[C@H](CN/N=C/c2ccccc2-n2cccc2)C1 (racemic) |  | > 50%
73 | O=C(O)[C@H]1CNC[C@H](CN/N=C/c2cccn2-c2ccc(C(F)(F)F)cc2)C1 (racemic) |  | > 50%
74 | O=C(O)[C@H]1CNC[C@H](CN/N=C/c2csc3ccccc23)C1 (racemic) |  | > 50%
75 | O=C(O)[C@H]1CNC[C@H](CN/N=C/c2sccc2-n2cccc2)C1 (racemic) |  | > 50%
